The array DNA melting data of Ke et al. (doi:10.1101/2024.01.08.574731)

How the values were obtained:
[1] = folding enthalpy; higher = less favourable; fluorescence melt of hairpins on a sequencing array, two-state fit; settings: sodium 0.088 M
In short: (§1)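 Melting temperature and folding enthalpy were derived from bootstrapped two-state fits. The fitted temperatures were raised by 9.35 °C to agree with UV melts, and four replicates were combined by inverse variance. The underlying data were Cy3 fluorescence images of library hairpins, with annealed Cy3 and quencher oligos, on a sequenced MiSeq flow cell in 50 mM Na-HEPES pH 8.0, 25 mM NaCl, taken in 2.5 °C steps up to 60 °C, normalised to pre-quench Cy3 and to control constructs.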

[2] = melting temperature; fluorescence melt of hairpins on a sequencing array, two-state fit, raised by 9.35 °C to match UV melts; settings: sodium 0.088 M
In short: as §1

Sequence | folding enthalpy [1] | Tm [2]
GCGAGTGTTCGC ((((....)))) | -14.4 kcal/mol | 49 °C
GCGAGTTATCGC ((((....)))) | -24 kcal/mol | 57.6 °C
GCGAGTTCTCGC ((((....)))) | -25.6 kcal/mol | 56.2 °C
GCGATACGAAAGTACCGC (((.(((....))).))) | -43.2 kcal/mol | 54.2 °C
GCGATACGAAAGTACGC (((.(((....)))))) | -29.6 kcal/mol | 55.4 °C
GCGATAGAAATATCGC ((((((....)))))) | -41.7 kcal/mol | 58.3 °C
GCGATAGCGAAAGCTCGC (((..(((....)))))) | -18.5 kcal/mol | 51.5 °C
GCGATAGGAAACCATCGC (((((.(....).))))) | -34.5 kcal/mol | 50.1 °C
GCGATAGGAAACTACCGC (((.(((....))).))) | -28.5 kcal/mol | 44.7 °C
GCGATAGGAAACTATCGC (((((((....))))))) | -57.2 kcal/mol | 65.9 °C
GCGATCACGAAAGTGCGC (((..(((....)))))) | -20.9 kcal/mol | 48.7 °C
GCGATCCCTCGC ((((....)))) | -24.1 kcal/mol | 49.8 °C
GCGATCCGAAAGGACGC (((.(((....)))))) | -37.7 kcal/mol | 61.3 °C
GCGATCCGTCGC ((((....)))) | -24.6 kcal/mol | 51.6 °C
GCGATCGAAAGATATCGC ((((((....)))..))) | -29.2 kcal/mol | 47 °C
GCGATCGAAAGATTCGC ((((((....))).))) | -45.1 kcal/mol | 53.5 °C
GCGATCGATCGC ((((....)))) | -41.2 kcal/mol | 56.5 °C
GCGATCGCGAAAGCGCGC (((..(((....)))))) | -15.4 kcal/mol | 55.2 °C
GCGATCGGAAACAATCGC (((((.(....).))))) | -37.6 kcal/mol | 48.1 °C
GCGATCGGAAACGGTTGC ((.(.((....)).).)) | -29.6 kcal/mol | 44.9 °C
GCGATCGTTCGC ((((....)))) | -29 kcal/mol | 50.4 °C
GCGATCTCTCGC ((((....)))) | -31.1 kcal/mol | 47.9 °C
GCGATGCGAAAGCACAGC ((..(((....)))..)) | -19.2 kcal/mol | 52 °C
GCGATGCGAAAGCCTTGC ((.(.((....)).).)) | -25.4 kcal/mol | 36.3 °C

Sequence | folding enthalpy [1] | Tm [2]
GCGATGCGAAAGCGTAGC ((.(.((....)).).)) | -24.6 kcal/mol | 54.8 °C
GCGATGCGAAAGCGTGGC ((.(.((....)).).)) | -21.6 kcal/mol | 54.7 °C
GCGATGCTCGC ((((...)))) | -14.1 kcal/mol | 54.9 °C
GCGATGTATCGC ((((....)))) | -28.2 kcal/mol | 56.7 °C
GCGATTACTCGC ((((....)))) | -23.7 kcal/mol | 49.3 °C
GCGATTCCTCGC ((((....)))) | -22.4 kcal/mol | 49.5 °C
GCGATTCTCGC ((((...)))) | -21.7 kcal/mol | 52 °C
GCGATTTATCGC ((((....)))) | -28.4 kcal/mol | 68.7 °C
GCGATTTGTCGC ((((....)))) | -23.5 kcal/mol | 54 °C
GCGATTTTTCGC ((((....)))) | -27.2 kcal/mol | 53.1 °C
GCGCAACGAAAGTTACGC (((.(((....))).))) | -44.9 kcal/mol | 57.5 °C
GCGCAACGAAAGTTCCGC (((.(((....))).))) | -30.5 kcal/mol | 49.3 °C
GCGCAACGAAAGTTTCGC (((.(((....))).))) | -43 kcal/mol | 52.9 °C
GCGCACCGAAAGGTACGC (((.(((....))).))) | -42.3 kcal/mol | 64.3 °C
GCGCACCGAAAGGTCCGC (((.(((....))).))) | -37.8 kcal/mol | 55.6 °C
GCGCACGAAAGTGACGC ((((((....))).))) | -24 kcal/mol | 63.3 °C
GCGCACGAAAGTGGCCGC ((((((....)))..))) | -19.4 kcal/mol | 54.1 °C
GCGCACGAAAGTGTACGC ((((((....)))..))) | -23.8 kcal/mol | 53.5 °C
GCGCACGGAAACATGCGC (((((.(....).))))) | -37.5 kcal/mol | 59 °C
GCGCACTCGAAAGAGCGC (((..(((....)))))) | -23.6 kcal/mol | 57.1 °C
GCGCAGCGAAAGCCACGC (((..((....))..))) | -9.86 kcal/mol | 42.4 °C
GCGCAGCGAAAGCCGTGC ((.(.((....)).).)) | -9.79 kcal/mol | 46.2 °C
GCGCAGCGAAAGCGGTGC ((.(.((....)).).)) | -16.5 kcal/mol | 61.5 °C
GCGCAGCGAAAGCTTCGC (((.(((....))).))) | -36.1 kcal/mol | 51.4 °C

Sequence | folding enthalpy [1] | Tm [2]
GCGCAGGGAAACCCGCAC (.((.((....)).)).) | -17 kcal/mol | 37 °C
GCGCATCGAAAGATACGC (((.(((....))).))) | -38.6 kcal/mol | 54.5 °C
GCGCATGGAAACACGCGC ((((.((....)).)))) | -40.4 kcal/mol | 56.1 °C
GCGCATGGAAACATGCAC (.(((((....))))).) | -12.5 kcal/mol | 47.1 °C
GCGCATGGAAACGTGCGC (((((.(....).))))) | -41 kcal/mol | 66.6 °C
GCGCCACGAAAGTGTCGC (((.(((....))).))) | -41.7 kcal/mol | 63.3 °C
GCGCCAGCGAAAGCTCGC (((..(((....)))))) | -8.39 kcal/mol | 45 °C
GCGCCAGGAAACCAGCGC ((((..(....)..)))) | -26.4 kcal/mol | 51.4 °C
GCGCCAGGAAACCGGCAC (.(((.(....).))).) | -16.6 kcal/mol | 37.4 °C
GCGCCCGAAAGGGCCGC ((((((....))).))) | -11.5 kcal/mol | 68 °C
GCGCCCGAAAGGGTCCGC ((((((....)))..))) | -14.8 kcal/mol | 56.2 °C
GCGCCCGAAAGGGTTCGC ((((((....)))..))) | -17.7 kcal/mol | 54.6 °C
GCGCCCTCGAAAGAGCGC (((..(((....)))))) | -32 kcal/mol | 54.3 °C
GCGCCGCGAAAGCAGTGC ((.(.((....)).).)) | -19.4 kcal/mol | 53.5 °C
GCGCCGCGAAAGCATCGC (((..((....))..))) | -17 kcal/mol | 51.2 °C
GCGCCGCGAAAGCGTGGC ((..(((....)))..)) | -14.9 kcal/mol | 51.7 °C
GCGCCGCGAAAGCTTCGC (((..((....))..))) | -15.6 kcal/mol | 54.7 °C
GCGCCGGGAAACCGGCAC (.(((((....))))).) | -8.63 kcal/mol | 53.4 °C
GCGCCTACGAAAGTACGC (((..(((....)))))) | -27.8 kcal/mol | 42 °C
GCGCCTCGAAAGAGCGC (((.(((....)))))) | -35.9 kcal/mol | 67.4 °C
GCGCCTGGAAACAGGTGC ((.((((....)))).)) | -46.6 kcal/mol | 64.2 °C
GCGCCTGGAAACGGGTGC ((.((.(....).)).)) | -46.3 kcal/mol | 52.3 °C
GCGCGAGGAAACTCACGC (((.(((....))).))) | -38.2 kcal/mol | 53.8 °C
GCGCGCGAAAGCGACCGC ((((((....)))..))) | -16.8 kcal/mol | 54.3 °C

Sequence | folding enthalpy [1] | Tm [2]
GCGCGCGGAAACGCACGC (((.(((....))).))) | -32.6 kcal/mol | 67.8 °C
GCGCGCGGAAACGCGCAC (.(((((....))))).) | -7.45 kcal/mol | 65.3 °C
GCGCGGCGAAAGCCCTGC ((..(((....)))..)) | -13.5 kcal/mol | 50.1 °C
GCGCGGCGAAAGCCTAGC ((..(((....)))..)) | -26.9 kcal/mol | 61.1 °C
GCGCGGCGAAAGCGTCGC (((..((....))..))) | -19.8 kcal/mol | 63.2 °C
GCGCGGCGAAAGCTACGC (((..((....))..))) | -19.8 kcal/mol | 64.1 °C
GCGCGGCGAAAGCTCCGC (((..((....))..))) | -20.3 kcal/mol | 58.3 °C
GCGCGTCCGAAAGGACGC (((..(((....)))))) | -5.6 kcal/mol | 67.3 °C
GCGCGTGGAAACGTGCGC ((((..(....)..)))) | -40.5 kcal/mol | 64.7 °C
GCGCTAACGAAAGTTCGC (((..(((....)))))) | -21.8 kcal/mol | 45.4 °C
GCGCTACGAAAGTATCGC (((.(((....))).))) | -42.1 kcal/mol | 53.9 °C
GCGCTCCGAAAGGACGC (((.(((....)))))) | -33.6 kcal/mol | 60 °C
GCGCTCGAAAGAGGCGC ((((((....))).))) | -29.2 kcal/mol | 67.4 °C
GCGCTCGAAAGAGGTCGC ((((((....)))..))) | -25.2 kcal/mol | 47.9 °C
GCGCTGCGAAAGCACAGC ((..(((....)))..)) | -17.6 kcal/mol | 49.9 °C
GCGCTGCGAAAGCATCGC (((.(((....))).))) | -60.2 kcal/mol | 58.6 °C
GCGCTGCGAAAGCTCCGC (((..((....))..))) | -20.5 kcal/mol | 49.4 °C
GCGCTGCGAAAGCTGGGC ((.(.((....)).).)) | -24.4 kcal/mol | 62.4 °C
GCGCTGCGAAAGCTGTGC ((.(.((....)).).)) | -34.4 kcal/mol | 59.5 °C
GCGCTGGGAAACCGGTGC ((.(.((....)).).)) | -42.6 kcal/mol | 51.5 °C
GCGCTTCGAAAGAAACGC (((.(((....))).))) | -38.8 kcal/mol | 54.5 °C
